# Measurements: ChEMBL document CHEMBL4346663, “N-Cinnamoylanthranilates as human TRPA1 modulators: Structure-activity relationships and channel binding sites” (Eur J Med Chem, 2019)
# Calls of active or inactive are those of the source. The rule behind the calls is not given here.
# Legend:
# Type in all cases: cell-based
# [1] = test system: Transient receptor potential cation channel subfamily A member 1 (Homo sapiens), O75762 [F909A]; assay: Agonist activity at human TRPA1 Phe909Ala mutant expressed in HEK293 cells assessed as Ca2+ influx at 30 uM by fluorescence assay
# Method in brief: (§1)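 HEK293 cells stably expressing hTRPA1 point mutants (C621A, F909A or F944A), single-cell cloned under G418 selection. Cells plated on poly-D-lysine for 48 h, loaded with Fluo-4AM 2 µM for 45 min at room temperature. FlexStation read (ex 485/em 538 nm): 20 s baseline, compound added, calcimycin added at 180 s. Response expressed as % calcimycin from ΔRFU, vehicle-subtracted, and compared with wild-type hTRPA1 cells.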
# [2] = biological target: Transient receptor potential cation channel subfamily A member 1 (Mus musculus, UniProt Q8BLA8); assay: Agonist activity at mouse TRPA1 expressed in CHO cells assessed as increase in calcium influx by Fluo-3 based FLIPR analysis
# [3] = biological target: T1, Transient receptor potential cation channel subfamily A member 1 (Homo sapiens, UniProt O75762); assay: Agonist activity at human TRPA1 expressed in HEK293 cells assessed as increase in calcium influx by Fluo-4-AM dye based fluorescence assay; conditions: read-out: EC50
# Method in brief: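 Stably transfected hTRPA1- or hTRPM8-HEK293 cells on poly-D-lysine plates for 48 h, loaded with Fluo-4AM (2 µM, 45 min, dark, room temperature), in isotonic HEPES buffer pH 7.4. FlexStation 240 s run: 20 s baseline, compound added, calcimycin added at 180 s. ΔRFU expressed as % calcimycin, DMSO-subtracted. Screening N = 3. Dose-response curves fitted for logEC50 (N = 3 in duplicate or triplicate).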
# [4] = test system: Transient receptor potential cation channel subfamily A member 1 (Homo sapiens), O75762 [F944A]; assay: Agonist activity at human TRPA1 Phe944Ala mutant expressed in HEK293 cells assessed as Ca2+ influx at 30 uM by fluorescence assay; method in brief: as §1
# [5] = biological target: T1, Transient receptor potential cation channel subfamily A member 1; assay: Agonist activity at human TRPA1 expressed in HEK293 cells assessed as increase in calcium influx by Calcium-5 dye based fluorescence assay
# [6] = test system: Transient receptor potential cation channel subfamily A member 1 (Homo sapiens), O75762 [F944A]; assay: Agonist activity at human TRPA1 Phe944Ala mutant expressed in HEK293 cells assessed as Ca2+ influx […] by fluorescence assay; method in brief: as §1
# [7] = test system: Transient receptor potential cation channel subfamily A member 1 (Homo sapiens), O75762 [F909A]; assay: Agonist activity at human TRPA1 Phe909Ala mutant expressed in HEK293 cells assessed as Ca2+ influx […] fluorescence assay; method in brief: as §1
# [8] = test system: Transient receptor potential cation channel subfamily A member 1 (Homo sapiens), O75762 [C621A]; assay: Agonist activity at human TRPA1 […] mutant expressed in HEK293 cells assessed as Ca2+ influx […] by fluorescence assay; method in brief: as §1
# [9] = biological target: T1, Transient receptor potential cation channel subfamily A member 1; assay: Agonist activity at human TRPA1 expressed in CHO cells assessed as increase in calcium influx by Fluo-4-AM dye based fluorescence assay
# [10] = biological target: T1, Transient receptor potential cation channel subfamily A member 1; assay: Agonist activity at human TRPA1 expressed in HEK293 assessed as increase in calcium influx by […]
# [11] = test system: Transient receptor potential cation channel subfamily A member 1 (Homo sapiens), O75762 [F909A]; assay: Agonist activity at human TRPA1 Phe909Ala mutant expressed in HEK293 cells assessed as Ca2+ influx at 100 uM by fluorescence assay
# Method in brief: (§2)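 HEK293 cells stably expressing hTRPA1 point mutants, made by FuGENE 6 transfection, G418 (0.5 mg ml-1) selection and single-cell cloning, grown in DMEM with 25 mM HEPES, 10% FBS and geneticin. Ca2+ influx was read by Fluo dye fluorescence at room temperature, with calcimycin added at the end. Response was ΔRFU as % of calcimycin, with the DMSO vehicle subtracted.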
# [12] = test system: Transient receptor potential cation channel subfamily A member 1 (Homo sapiens), O75762 [F944A]; assay: Agonist activity at human TRPA1 Phe944Ala mutant expressed in HEK293 cells assessed as Ca2+ influx at 100 uM by fluorescence assay; method in brief: as §2
# [13] = test system: Transient receptor potential cation channel subfamily A member 1 (Homo sapiens), O75762 [F909A]; assay: Agonist activity at human TRPA1 Phe909Ala mutant expressed in HEK293 cells assessed as Ca2+ influx at 1 uM by fluorescence assay; method in brief: as §1
# [14] = test system: Transient receptor potential cation channel subfamily A member 1 (Homo sapiens), O75762 [C621A]; assay: Agonist activity at human TRPA1 […] mutant expressed in HEK293 cells assessed as Ca2+ influx at 1 uM by fluorescence assay
# [15] = biological target: T1, Transient receptor potential cation channel subfamily A member 1; assay: Agonist activity at human TRPA1 expressed in HEK293 cells assessed as increase in calcium influx by FLIPR analysis
# Method in brief: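 Stably transfected hTRPA1-HEK293 cells plated on poly-D-lysine at 12500 cells per well, grown 48 h, loaded with 2 µM Fluo-4AM for 45 min in the dark at room temperature. Assayed in isotonic HEPES buffer (pH 7.4) on a plate reader, ex 485/em 538 nm. Compound added at 20 s, calcimycin at 180 s. ΔRFU taken as % calcimycin after DMSO subtraction. Three independent experiments.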
# [16] = biological target: T1, Transient receptor potential cation channel subfamily A member 1; assay: Agonist activity at human TRPA1 expressed in HEK293 cells assessed as increase in calcium influx by Fluo-3/acetoxymethyl ester dye based FLIPR analysis
# T1 sequence (O75762 whole entry): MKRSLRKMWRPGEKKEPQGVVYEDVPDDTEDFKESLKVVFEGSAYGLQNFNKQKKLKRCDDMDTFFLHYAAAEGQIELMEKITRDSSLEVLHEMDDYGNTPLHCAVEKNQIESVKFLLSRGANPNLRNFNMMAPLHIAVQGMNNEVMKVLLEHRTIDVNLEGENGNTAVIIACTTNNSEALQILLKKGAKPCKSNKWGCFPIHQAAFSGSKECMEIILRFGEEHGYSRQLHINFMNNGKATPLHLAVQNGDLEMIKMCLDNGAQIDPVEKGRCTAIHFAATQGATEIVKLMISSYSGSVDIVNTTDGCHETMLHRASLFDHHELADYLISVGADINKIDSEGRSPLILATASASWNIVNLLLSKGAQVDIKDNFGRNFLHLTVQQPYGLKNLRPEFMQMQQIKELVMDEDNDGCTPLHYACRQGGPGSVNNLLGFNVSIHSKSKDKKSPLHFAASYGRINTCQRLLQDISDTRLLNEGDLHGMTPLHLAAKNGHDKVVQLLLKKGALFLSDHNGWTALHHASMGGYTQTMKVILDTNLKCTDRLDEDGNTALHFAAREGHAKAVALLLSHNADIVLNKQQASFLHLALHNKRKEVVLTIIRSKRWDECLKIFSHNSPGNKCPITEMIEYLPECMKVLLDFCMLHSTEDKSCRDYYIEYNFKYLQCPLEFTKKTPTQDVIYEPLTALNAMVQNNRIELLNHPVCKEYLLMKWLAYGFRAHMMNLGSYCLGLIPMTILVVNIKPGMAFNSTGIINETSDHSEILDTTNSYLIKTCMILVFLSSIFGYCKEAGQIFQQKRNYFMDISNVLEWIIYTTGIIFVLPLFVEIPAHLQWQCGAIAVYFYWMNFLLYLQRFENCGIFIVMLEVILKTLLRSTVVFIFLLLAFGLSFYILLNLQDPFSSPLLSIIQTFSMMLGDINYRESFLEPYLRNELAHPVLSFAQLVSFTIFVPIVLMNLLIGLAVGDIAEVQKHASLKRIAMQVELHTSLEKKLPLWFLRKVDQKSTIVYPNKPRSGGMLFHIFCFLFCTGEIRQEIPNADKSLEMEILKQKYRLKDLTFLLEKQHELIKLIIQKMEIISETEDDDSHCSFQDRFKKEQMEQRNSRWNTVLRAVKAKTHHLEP
# Transient receptor potential cation channel subfamily A member 1 (Homo sapiens), O75762 [C621A], sequence (O75762 whole entry C621A): as the sequence (O75762 whole entry) above, with C621A counted along it
# Transient receptor potential cation channel subfamily A member 1 (Homo sapiens), O75762 [F944A], sequence (O75762 whole entry F944A): as the sequence (O75762 whole entry) above, with F944A counted along it
# Transient receptor potential cation channel subfamily A member 1 (Homo sapiens), O75762 [F909A], sequence (O75762 whole entry F909A): as the sequence (O75762 whole entry) above, with F909A counted along it
# Transient receptor potential cation channel subfamily A member 1 (Mus musculus, UniProt Q8BLA8), sequence (Q8BLA8 whole entry): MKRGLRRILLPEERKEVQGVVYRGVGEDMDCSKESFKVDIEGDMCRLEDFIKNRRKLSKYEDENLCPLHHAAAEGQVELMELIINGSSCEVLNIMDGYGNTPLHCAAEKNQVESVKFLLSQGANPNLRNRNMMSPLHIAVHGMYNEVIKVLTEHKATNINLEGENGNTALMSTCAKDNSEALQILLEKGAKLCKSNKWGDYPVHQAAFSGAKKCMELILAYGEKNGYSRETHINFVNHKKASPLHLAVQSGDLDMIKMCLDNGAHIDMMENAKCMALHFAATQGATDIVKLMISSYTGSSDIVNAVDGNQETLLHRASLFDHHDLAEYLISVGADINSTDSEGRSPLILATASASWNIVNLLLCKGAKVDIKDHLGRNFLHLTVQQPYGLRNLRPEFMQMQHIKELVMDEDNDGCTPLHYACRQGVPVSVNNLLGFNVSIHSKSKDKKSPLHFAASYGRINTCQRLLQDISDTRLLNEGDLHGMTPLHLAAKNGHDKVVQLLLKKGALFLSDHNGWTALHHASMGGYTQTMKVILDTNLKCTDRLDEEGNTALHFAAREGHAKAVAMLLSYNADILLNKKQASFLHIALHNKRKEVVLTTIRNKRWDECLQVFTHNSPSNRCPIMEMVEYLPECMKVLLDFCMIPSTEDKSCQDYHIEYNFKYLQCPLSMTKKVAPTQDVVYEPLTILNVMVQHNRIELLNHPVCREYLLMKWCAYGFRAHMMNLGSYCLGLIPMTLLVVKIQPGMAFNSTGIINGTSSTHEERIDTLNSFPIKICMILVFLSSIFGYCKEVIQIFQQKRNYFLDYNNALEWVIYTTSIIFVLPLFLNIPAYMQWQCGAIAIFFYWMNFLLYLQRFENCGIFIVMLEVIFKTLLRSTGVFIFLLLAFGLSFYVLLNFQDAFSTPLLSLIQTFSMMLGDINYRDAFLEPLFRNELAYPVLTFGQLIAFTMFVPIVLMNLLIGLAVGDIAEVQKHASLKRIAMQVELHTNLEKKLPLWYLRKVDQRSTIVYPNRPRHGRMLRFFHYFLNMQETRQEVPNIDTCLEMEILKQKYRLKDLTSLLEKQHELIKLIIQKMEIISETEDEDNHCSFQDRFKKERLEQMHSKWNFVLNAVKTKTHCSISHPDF
compound,measurement,setting,value
O=C/C=C/c1ccccc1,Activity,[1],Active
same,EC50,[2],61 µM
same,EC50,[3],9 µM
CC(Cc1ccc(O)c(O)c1)C(C)Cc1ccc(O)c(O)c1 (stereo not drawn) [NORDIHYDROGUAIARETIC ACID],Activity,[1],Active
same,Activity,[4],inactive
same,EC50,[5],4.9 µM
same,EC50,[3],35 µM
CCCN(CCC)S(=O)(=O)c1ccc(C(=O)O)cc1 [PROBENECID],Activity,[6],inactive
same,Activity,[7],Active
same,Activity,[8],inactive
same,EC50,[9],4200 µM
C=CCc1ccc(O)c(OC)c1 [EUGENOL],EC50,[10],261 µM
same,Activity,[11],Active
same,Activity,[12],inactive
same,EC50,[3],168 µM
O=C(O)c1cc([N+](=O)[O-])ccc1NCCCc1ccccc1 [5-NITRO-2-PHENYLPROPYLAMINOBENZOIC ACID [NPPB]],Activity,[13],Active
same,Activity,[14],inactive
same,EC50,[15],0.32 µM
same,EC50,[3],0.6 µM
CC(C)=CCC/C(C)=C/CC/C(C)=C/CSc1ccccc1C(=O)O [SALIRASIB],Activity,[13],Active
same,Activity,[14],inactive
same,EC50,[16],7 µM
same,EC50,[3],0.8 µM
